Results from different studies.
Sample: plasma
Route: intravenous

SMILES	system	setting	Vd
Oc1cc(O)cc(-c2cc3ccc(O)cc3o2)c1	male rat	5 mg/kg	0.393 L/kg
Cc1nc(Nc2ncc(C(=O)Nc3c(C)cccc3Cl)s2)cc(N2CCN(CCO)CC2)n1	female Sprague-Dawley rat	5 mg/kg	4.6 L
CN1CCC(COc2cnc(-c3cccc(Cn4nc(-c5cccc(C#N)c5)ccc4=O)c3)nc2)CC1	male Sprague-Dawley rat	1 mg/kg	19 L/kg
Oc1c(Br)cc(Cl)c2cccnc12	Sprague-Dawley rat	2 mg/kg	21.3 L/kg
CCNC(=O)c1nc(-c2ccc3[nH]c(-c4nc(C)no4)cc3c2)c(C)[nH]1	Sprague-Dawley rat	1 mg/kg	1.3 L/kg
CCCC[C@@H]1NC(=O)[C@H](Cc2ccc(O)cc2)NC(=O)[C@@H]2CCCN2C(=O)[C@H](CC(=O)O)NC(=O)[C@H](C)NC(=O)[C@H](Cc2ccccc2)NC(=O)[C@@H]2CSCCC(=O)N3CN(CN(C3)C(=O)CCSC[C@@H](C(=O)N[C@@H](C)C(N)=O)NC1=O)C(=O)CCSC[C@H](NC(C)=O)C(=O)N[C@@H](CC(C)(C)C)C(=O)N1CCC[C@H]1C(=O)N[C@@H](CCC(=O)O)C(=O)N[C@H](CCCCNC(=O)CCc1cn(CCOCCOCCOCCOCCOCCOCCOCCOCCOCCOCCNC(=O)CCOCCN(CCOCCC(=O)NCCOCCOCCOCCOCCOCCOCCOCCOCCOCCOCCn3cc(CCC(=O)NCCCC[C@H]4NC(=O)[C@H](CCC(=O)O)NC(=O)[C@@H]5CCCN5C(=O)[C@H](CC(C)(C)C)NC(=O)[C@@H](NC(C)=O)CSCCC(=O)N5CN6CN(C5)C(=O)CCSC[C@H](NC(=O)[C@H](Cc5ccc(O)cc5)NC(=O)[C@@H]5CCCN5C4=O)C(=O)N[C@@H](Cc4ccccc4)C(=O)N[C@@H](C)C(=O)N[C@@H](CC(=O)O)C(=O)N4CCC[C@H]4C(=O)N[C@@H](Cc4ccc(O)cc4)C(=O)N[C@@H](CCCC)C(=O)N[C@H](C(=O)N[C@@H](C)C(N)=O)CSCCC6=O)nn3)CCOCCC(=O)NCCOCCOCCOCCOCCOCCOCCOCCOCCOCCOCCn3cc(CCC(=O)N[C@H]4CSCCC(=O)N5CN6CN(C5)C(=O)CCSC[C@H](NC(=O)[C@@H](CC(=O)O)NC(=O)[C@H](Cc5cccc7ccccc57)NC(=O)[C@@H]5CCCN5C4=O)C(=O)N[C@@H](CCSC)C(=O)N[C@@H](CCCCNC(=N)N)C(=O)N[C@@H](CC(=O)O)C(=O)N[C@@H](Cc4c[nH]c5ccccc45)C(=O)N[C@@H](CO)C(=O)N[C@@H]([C@@H](C)O)C(=O)N4CCC[C@H]4C(=O)N4C[C@H](O)C[C@H]4C(=O)N[C@@H](Cc4c[nH]c5ccccc45)C(=O)N[C@H](C(N)=O)CSCCC6=O)nn3)nn1)C(=O)N1CCC[C@H]1C(=O)N[C@@H](Cc1ccc(O)cc1)C(=O)N2	rat	2 mg/kg	0.44 L/kg
O=C(Nc1cc(F)c(F)c(F)c1)c1ccc(F)c(S(=O)(=O)NCc2cccc(B(O)O)c2)c1	male Sprague-Dawley rat	2 mg/kg	11 L/kg
CCc1cc(C(=O)NC)c2nccc(N3CCc4c(cc(Cn5ccnc5)cc4-c4cn(C)nc4C(F)(F)F)C3=O)c2c1	male Sprague-Dawley rat	3 mg/kg	1 L/kg
COc1cc(F)ccc1-c1ncnc(Nc2cccc(CS(N)(=O)=O)c2)n1	male Wistar rat		1.4 L/kg
CCCC[C@@H]1NC(=O)[C@H](Cc2ccc(O)cc2)NC(=O)[C@@H]2CCCN2C(=O)[C@H](CC(=O)O)NC(=O)[C@H](C)NC(=O)[C@H](Cc2ccccc2)NC(=O)[C@@H]2CSCCC(=O)N3CN(CN(C3)C(=O)CCSC[C@@H](C(=O)N[C@@H](CNC(=O)CCOCCOCCOCCOCCOCCOCCOCCOCCOCCOCCOCCOCCn3cc(CCC(=O)NCCC(=O)N(C)CC(=O)N(C)CC(=O)N(C)CC(=O)N(C)CC(=O)N(C)CC(=O)N(C)CC(=O)N(C)CC(=O)N(C)CC(=O)N(C)CC(=O)N(C)CC(=O)N[C@H]4CSCCC(=O)N5CN6CN(C5)C(=O)CCSC[C@H](NC(=O)[C@@H](CC(=O)O)NC(=O)[C@H](Cc5cccc7ccccc57)NC(=O)[C@@H]5CCCN5C4=O)C(=O)N[C@@H](CCSC)C(=O)N[C@@H](CCCCNC(=N)N)C(=O)N[C@@H](CC(=O)O)C(=O)N[C@@H](Cc4c[nH]c5ccccc45)C(=O)N[C@@H](CO)C(=O)N[C@@H]([C@@H](C)O)C(=O)N4CCC[C@H]4C(=O)N4C[C@H](O)C[C@H]4C(=O)N[C@@H](Cc4c[nH]c5ccccc45)C(=O)N[C@H](C(N)=O)CSCCC6=O)nn3)C(N)=O)NC1=O)C(=O)CCSC[C@H](NC(C)=O)C(=O)N[C@@H](CC(C)(C)C)C(=O)N1CCC[C@H]1C(=O)N[C@@H](CCC(=O)O)C(=O)N[C@H](C)C(=O)N1CCC[C@H]1C(=O)N[C@@H](Cc1ccc(O)cc1)C(=O)N2	rat	2 mg/kg	0.46 L/kg
C=CC(=O)Nc1cc(Nc2nccc(Nc3cc(Cl)c(F)cc3C(C)(C)O)n2)c(OC)cc1N1CC[C@@H](N(C)C)C1	Wistar rat	3 mg/kg	13.6 L/kg
COc1ccc2c(Cc3ccccc3F)c3n(c(=O)c2c1OC)CCc1cc2c(cc1-3)OCO2	rat	5 mg/kg	0.32 L/kg
C[C@]12CC[C@H](n3ccnc3)CC1=CC[C@@H]1[C@@H]2CC[C@]2(C)C(n3cnc4ccccc43)=CC[C@@H]12	Sprague-Dawley rat	1 mg/kg	~6 L/kg
